ChEMBL document CHEMBL1806495, “Phenylpropenamide derivatives: anti-hepatitis B virus activity of the Z isomer, SAR and the search for novel analogs” (Bioorg Med Chem Lett, 2011)
The source made the active and inactive calls. The calls are words filed in the database; no cut-off is given here.

Experiments:
[1] = Cytotoxicity against human HepAD38 cells; assay type: cell-based
Procedure, shortened: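 Viability of Hep AD38 cells measured within the same cellular assay. The value is reported as CC90, the drug concentration that reduces cell viability by 90%.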

[2] = test system: Hepatitis B virus; assay: Antiviral activity against HBV infected in human HepAD38 cells assessed as inhibition of viral DNA synthesis after 3 days; assay type: functional; details: HePAD38, 72 h
Procedure, shortened: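 Anti-HBV readout in the Hep AD38 cellular assay: the value is reported as EC90, the compound concentration that inhibits viral DNA synthesis by 90%.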

[3] = test system: Hepatitis B virus; assay: Antiviral activity against HBV infected in human HepAD38 cells assessed as inhibition of viral DNA synthesis up to 100 uM after 3 days; assay type: functional, organism-based

EC90 [2] | SMILES | CC90 [1] | inhibition [3]
> 10 µM | O=C(N/C(C(=O)N1CCCCC1)=C(\Cl)c1ccccc1)c1ccc([N+](=O)[O-])cc1[N+](=O)[O-] | > 10 µM | 
6.04 µM | O=C(N/C(C(=O)N1CCCCC1)=C(\Cl)c1ccccc1)c1ccc(Br)cc1 | > 10 µM | 
6.43 µM | CC1CCCN(C(=O)/C(NC(=O)c2ccccc2)=C(/Cl)c2ccccc2)C1 (stereo unspecified) | > 10 µM | 
2.78 µM | COc1ccccc1/C(Br)=C(/NC(=O)c1ccccc1)C(=O)N1CCOCC1 | > 10 µM | 
> 10 µM | CN1CCN(C(=O)/C(NC(=O)c2ccccc2)=C(/Cl)c2ccccc2)CC1 | > 10 µM | 
> 10 µM | O=C(N/C(C(=O)N1CCCC(F)(F)C1)=C(\Cl)c1ccccc1)c1ccccc1 | > 10 µM | 
1.67 µM | O=C(N/C(C(=O)N1CCCCC1)=C(\Cl)c1ccccc1)c1ccc([N+](=O)[O-])cc1 | > 10 µM | 
> 10 µM | Cc1ccc(/C(Cl)=C(/NC(=O)c2ccccc2)C(=O)N2CCCCC2)cc1 | > 10 µM | 
1.69 µM | COc1ccccc1/C(Cl)=C(/NC(=O)c1ccc([N+](=O)[O-])cc1)C(=O)N1CCCC1 | > 10 µM | 
> 10 µM | CS(=O)(=O)c1ccc(C(=O)N/C(C(=O)N2CCCCC2)=C(\Cl)c2ccccc2)cc1 | > 10 µM | 
> 10 µM | O=C(c1c(-c2ccccc2)ccn1C(=O)c1ccc(Br)cc1)N1CCCCC1 | > 10 µM | 
4.66 µM | O=C(N/C(C(=O)N1CCCCC1)=C(\Cl)c1cccc2c1OCO2)c1ccc([N+](=O)[O-])cc1 | > 10 µM | 
> 10 µM | O=C(c1c(-c2ccccc2)ccn1C(=O)c1ccccc1)N1CCCCC1 | > 10 µM | 
9.9 µM | O=C(N/C(C(=O)N1CCCCC1)=C(\Cl)c1cccc2c1OCO2)c1ccccc1 | > 10 µM | 
 | O=C(N/C(C(=O)N1CCCCC1)=C(/Cl)c1ccccc1)c1ccccc1 |  | inactive
> 10 µM | O=C(C1=C(c2ccccc2)CCN1C(=O)c1ccccc1)N1CCCCC1 | > 10 µM | 
0.56 µM | COc1ccccc1/C(Cl)=C(/NC(=O)c1ccc([N+](=O)[O-])cc1)C(=O)N1CCCCC1 | > 10 µM | 
> 10 µM | O=C(N/C(C(=O)N1CCCCC1)=C(\Cl)c1ccc(Cl)cc1)c1ccccc1 | > 10 µM | 
3.92 µM | C/C(=C(/NC(=O)c1ccc(Br)cc1)C(=O)N1CCCCC1)c1ccccc1 | > 10 µM | 
> 10 µM | COc1ccccc1C1=C(C(=O)N2CCCCC2)N(C(=O)c2ccccc2)CC1 | > 10 µM | 
> 10 µM | O=C(C1C(c2ccccc2)CCN1C(=O)c1ccc(Br)cc1)N1CCCCC1 (stereo unspecified) | > 10 µM | 

EC90 [2] | SMILES | CC90 [1] | inhibition [3]
5.9 µM | O=C(N/C(C(=O)N1CCCCC1)=C(\Br)c1ccccc1)c1ccccc1 | > 10 µM | 
4.72 µM | COc1ccccc1/C(Cl)=C(/NC(=O)c1ccccc1)C(=O)N1CCOCC1 | > 10 µM | 
0.91 µM | O=C(N/C(C(=O)N1CCCCC1)=C(\Br)c1ccccc1)c1ccc(Cl)cc1 | > 10 µM | 
0.39 µM | COc1ccccc1/C(Br)=C(/NC(=O)c1ccc([N+](=O)[O-])cc1)C(=O)N1CCCC1 | > 10 µM | 
1.92 µM | C/C(=C(/NC(=O)c1ccc(Cl)cc1)C(=O)N1CCCCC1)c1ccccc1 | > 10 µM | 
> 10 µM | COc1cc([N+](=O)[O-])ccc1C(=O)N/C(C(=O)N1CCCCC1)=C(\Cl)c1ccccc1 | > 10 µM | 
4.06 µM | O=C(N/C(C(=O)N1CCCCC1)=C(\Cl)c1ccccc1)c1ccc([N+](=O)[O-])cc1Br | > 10 µM | 
> 10 µM | O=C(N/C(C(=O)N1CCOCC1)=C(\Cl)c1ccccc1)c1ccccc1 | > 10 µM | 
2.9 µM | Cc1ccc(C(=O)N/C(C(=O)N2CCCCC2)=C(\Cl)c2ccccc2)cc1 | > 10 µM | 
1.8 µM | Cc1ccccc1/C(Cl)=C(/NC(=O)c1ccccc1)C(=O)N1CCCCC1 | > 10 µM | 
2.17 µM | O=C(N/C(C(=O)N1CCCCC1)=C(\Cl)c1ccccc1)c1ccc(F)cc1 | > 10 µM | 
1.81 µM | O=C(N/C(C(=O)N1CCCCC1)=C(\Cl)c1ccccc1F)c1ccccc1 | > 10 µM | 
1.25 µM | O=C(N/C(C(=O)N1CCCCC1)=C(\Br)c1cccc2c1OCO2)c1ccc([N+](=O)[O-])cc1 | > 10 µM | 
> 10 µM | O=C(C1=C(c2ccccc2)CCN1C(=O)c1ccc(Br)cc1)N1CCCCC1 | > 10 µM | 
1.25 µM | O=C(N/C(C(=O)N1CCCCC1)=C(\Cl)c1ccccc1)c1ccc(Cl)cc1 | > 10 µM | 
> 10 µM | O=C(C1C(c2ccccc2)CCN1C(=O)c1ccccc1)N1CCCCC1 (stereo unspecified) | > 10 µM | 
5.51 µM | O=C(N/C(C(=O)N1CCCCC1)=C(\Cl)c1ccccc1)c1ccccc1 | > 10 µM | 
1.71 µM | COc1ccccc1/C(Cl)=C(/NC(=O)c1ccccc1)C(=O)N1CCCCC1 | > 10 µM | 
> 10 µM | O=C(N/C(C(=O)N1CCCCC1)=C(\Cl)c1ccccc1)c1ccc([N+](=O)[O-])cc1C(F)(F)F | > 10 µM | 
> 10 µM | COc1ccc(C(=O)N/C(C(=O)N2CCCCC2)=C(\Cl)c2ccccc2)cc1 | > 10 µM | 
